This is an account of results in ChEMBL document CHEMBL4765334, “Chemical profiling of HIV-1 capsid-targeting antiviral PF74” (Eur J Med Chem, 2020).

The EC50 is the concentration that produces a half-maximal response. The CC50 is the concentration giving 50% cytotoxicity. Higher therefore signals lower toxicity to the cells. As a reminder, the ΔTm is the change in melting temperature against a reference sample. In general, inhibition refers to the share of the control response that was lost under treatment.

The test system of data set [1] is Human immunodeficiency virus 1. Kind of data set: Antiviral activity against HIV1 NL4-3 infected in human TZM-GFP cells assessed as number of GFP positive cells incubated for 48 hrs by imaging reader. The conditions noted are these: Human immunodeficiency virus 1, NL4-3, TZM. It counts as functional, organism-based. The method in brief:
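TZM-GFP cells seeded 1 × 10^4/well and given increasing compound concentrations 24 h later; infected with HIV-1 NL4-3 (MOI = 1) after a further 24 h. Read-out after 48 h: GFP-positive cell counts (LTR-driven) versus DMSO controls. EC50 fitted as log(inhibitor) vs normalized response, variable slope, per experiment and averaged; mean ± SD, duplicates, at least two independent experiments.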

Data set [2] can be described thus: Stability of the compound in mouse plasma assessed as half life incubated for 3 hrs by LC-MS/MS analysis. The class given is ADME, cell-free.
Data set [3] can be described thus: Metabolic stability at phase 1 in human liver microsomes assessed as half life at 1 uM in presence of Cobi-cistat CYP3A inhibitor by LC-MS/MS analysis. It counts as ADME, Microsome. A general note: Liver microsomes are vesicles of endoplasmic reticulum, rich in cytochrome P450 enzymes.
The test system of the next data set is TZM. Briefly: (§1) Cytotoxicity against human TZM-GFP cells incubated for 72 hrs by XTT assay. It counts as cell-based. Particulars: tzm, 72 h. The method in brief:
(§2)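 TZM-GFP cells seeded at 1 × 10^4 per well and exposed continuously to increasing compound concentrations for 72 h. Viable cell number read by XTT proliferation kit. CC50 fitted as log(inhibitor) vs normalized response, variable slope, per independent assay and averaged. Run in duplicate, at least two independent experiments, reported as mean ± standard deviation.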
(In general: Formazan colour is commonly taken as a measure of viable cells.)

Data set [4] can be described thus: Stability of the compound in human plasma assessed as half life incubated for 3 hrs by LC-MS/MS analysis. It counts as ADME, cell-free.
For data set [5], the system named is Human immunodeficiency virus 1. Kind of data set: Binding affinity to covalently-crosslinked hexameric HIV1 capsid protein A14C/E45C/W184A/M185A mutant expressed in Escherichia coli BL21(DE3)RIL assessed as change in melting temperature at 20 uM incubated for 30 mins by thermal shift dye based fluorescence analysis. The method, boiled down:
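Thermal shift: 15 μM CA121 in 50 mM sodium phosphate pH 8.0 with Sypro Orange and compound at 20 μM final or DMSO control. Heated 25 to 95 °C at 0.2 °C/10 s; fluorescence Ex 475–500, Em 520–590 nm. ΔTm = Tm(compound) − T0(DMSO) for CA hexamer melting.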

The nature of data set [6]: Metabolic stability at phase 1 in mouse liver microsomes assessed as half life at 1 uM by LC-MS/MS analysis. It counts as ADME, Microsome. The conditions noted are these: microsomes, 1 µM.
A short description of data set [7]: Metabolic stability at phase 1 in human liver microsomes assessed as half life at 1 uM by LC-MS/MS analysis. It counts as ADME, Microsome.
A short description of data set [8]: Metabolic stability at phase 1 in mouse liver microsomes assessed as half life at 1 uM in presence of Cobi-cistat CYP3A inhibitor by LC-MS/MS analysis. The class given is ADME, Microsome.
A short description of data set [9]: as §1. The class given is cell-based. Particulars: TZM-GFP cells. The method, boiled down:
as §2

Data set [10] deals with Human immunodeficiency virus 1. Kind of data set: Antiviral activity against HIV1 NL4-3 infected in human TZM-GFP cells assessed as number of GFP positive cells at 2 uM incubated for 48 hrs by imaging reader. The class given is functional. The conditions noted are these: Human immunodeficiency virus 1, NL4-3, TZM. The method, boiled down: (§3)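 TZM-GFP cells seeded 1 × 10^4/well; after 24 h medium replaced with compound at the stated single concentration, then 24 h later infected with HIV-1 (MOI = 1). After 48 h, GFP-positive cells counted by imaging and percent inhibition determined versus DMSO controls. Duplicate wells, at least two independent experiments.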

In data set [11] the test system is Human immunodeficiency virus 1. Briefly: Antiviral activity against HIV1 NL4-3 infected in human TZM-GFP cells assessed as number of GFP positive cells at 20 uM incubated for 48 hrs by imaging reader. The class given is functional. Particulars: Human immunodeficiency virus 1, NL4-3, TZM. The method, boiled down: as §3

Consider `CN(C(=O)[C@H](Cc1ccccc1)NC(=O)Cc1c[nH]c2ccccc12)c1ccc(Br)cc1`, for which the EC50 in [1] is 0.14 µM. Moreover, the t1/2 was over 6 h in data set [2]; 2.18 h in [3]; over 6 h in [4]; 42 s in data set [6]; 2.1 min in data set [7]; 0.867 h in data set [8]. Further, in the data set on TZM, the CC50 amounted to 45 µM. In [5], the ΔTm turned out to be 8.3 °C.

For `CN(C(=O)[C@H](Cc1ccccc1)NC(=O)Cc1c[nH]c2ccccc12)c1ccccc1`, the EC50 in data set [1] came out at 0.46 µM. In data set [9], this compound came in with a CC50 at 72 h of over 100 µM. The ΔTm in data set [5] turned out to be 6.1 °C.

In the case of `Cc1[nH]c2ccccc2c1CC(=O)N[C@@H](Cc1ccccc1)C(=O)N1CCC[C@H]1C(=O)Nc1ccccc1`, the EC50 in data set [1] is over 20 µM. In data set [9], this compound showed a CC50 at 72 h of over 50 µM. In [5], the ΔTm came out at 0.6 °C.

On to `Cc1[nH]c2ccccc2c1CC(=O)N[C@@H](Cc1ccccc1)C(=O)N(C)c1cccc(Cl)c1`, for which the EC50 in data set [1] was 1.2 µM. Also, in data set [9], the CC50 at 72 h was under 50 µM. The ΔTm in data set [5] was 7.6 °C.

Take `CN(C(=O)[C@H](Cc1ccccc1)NC(=O)Cc1c[nH]c2ccccc12)c1cccc(F)c1`: the inhibition at 2 µM in data set [10] amounted to 39%. Half-maximal cytotoxicity in [9] (CC50 at 72 h) was put at 50 µM. In addition, in data set [5], the ΔTm stood at 2.5 °C. Also, the inhibition at 20 µM in [11] was found to be 97%.

With `CN(C(=O)[C@H](Cc1ccccc1)NC(=O)Cc1c[nH]c2ccccc12)c1cccc(C(F)(F)F)c1`, the inhibition at 2 µM in data set [10] was 16%. In addition, the CC50 in the data set with TZM is under 50 µM. Besides, in data set [5], the ΔTm stood at 2.8 °C. In addition, the inhibition at 20 µM in data set [11] turned out to be 96%.

Turning to `CN(C(=O)[C@H](Cc1ccccc1)NC(=O)CCc1c[nH]c2ccccc12)c1ccccc1`, the inhibition at 2 µM in [10] stood at 0%. In the data set on TZM, this compound gave a CC50 of over 50 µM. Also, the ΔTm in data set [5] was 2.3 °C. Moreover, the inhibition at 20 µM in [11] was found to be 98%.
